Measured values reported in ChEMBL document CHEMBL1126751, “Studies on quinazolines. 5. 2,3-dihydroimidazo[1,2-c]quinazoline derivatives: a novel class of potent and selective alpha 1-adrenoceptor antagonists and antihypertensive agents” (J Med Chem, 1993).
Values belong to the compound of their own block, whether it stands above or below them. Activity calls are given as the source filed them. The calls are words filed in the database; no cut-off is given here.

Columns and labels:
Rattus norvegicus [1] = assay: Blood pressure lowering activity in spontaneously hypertensive rats (SHR) after 6 hours of administration (iv) of dose of 0.5 mg/kg […]; format: functional
[2] = molecular target: T1, Adrenergic receptor alpha-1 (Rattus norvegicus, UniProt P15823+P23944+P43140); assay: Alpha-1 antagonistic activity against phenylephrine in rat aorta; format: functional, tissue-based
T1 sequence (P15823 whole entry): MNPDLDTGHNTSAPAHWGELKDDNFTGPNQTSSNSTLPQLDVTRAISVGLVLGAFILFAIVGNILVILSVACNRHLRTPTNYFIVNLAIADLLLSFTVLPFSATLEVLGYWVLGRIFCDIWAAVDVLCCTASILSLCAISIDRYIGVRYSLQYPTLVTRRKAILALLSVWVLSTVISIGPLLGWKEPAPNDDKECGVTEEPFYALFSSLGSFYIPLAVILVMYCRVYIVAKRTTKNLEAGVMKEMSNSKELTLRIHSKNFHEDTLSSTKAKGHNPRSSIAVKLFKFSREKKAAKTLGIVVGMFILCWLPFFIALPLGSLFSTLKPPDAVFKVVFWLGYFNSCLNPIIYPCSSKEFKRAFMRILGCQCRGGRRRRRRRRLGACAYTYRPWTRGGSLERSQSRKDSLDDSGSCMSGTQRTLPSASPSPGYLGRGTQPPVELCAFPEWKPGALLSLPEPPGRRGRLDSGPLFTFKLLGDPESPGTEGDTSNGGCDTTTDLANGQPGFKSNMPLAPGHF
T1 sequence (P23944 whole entry): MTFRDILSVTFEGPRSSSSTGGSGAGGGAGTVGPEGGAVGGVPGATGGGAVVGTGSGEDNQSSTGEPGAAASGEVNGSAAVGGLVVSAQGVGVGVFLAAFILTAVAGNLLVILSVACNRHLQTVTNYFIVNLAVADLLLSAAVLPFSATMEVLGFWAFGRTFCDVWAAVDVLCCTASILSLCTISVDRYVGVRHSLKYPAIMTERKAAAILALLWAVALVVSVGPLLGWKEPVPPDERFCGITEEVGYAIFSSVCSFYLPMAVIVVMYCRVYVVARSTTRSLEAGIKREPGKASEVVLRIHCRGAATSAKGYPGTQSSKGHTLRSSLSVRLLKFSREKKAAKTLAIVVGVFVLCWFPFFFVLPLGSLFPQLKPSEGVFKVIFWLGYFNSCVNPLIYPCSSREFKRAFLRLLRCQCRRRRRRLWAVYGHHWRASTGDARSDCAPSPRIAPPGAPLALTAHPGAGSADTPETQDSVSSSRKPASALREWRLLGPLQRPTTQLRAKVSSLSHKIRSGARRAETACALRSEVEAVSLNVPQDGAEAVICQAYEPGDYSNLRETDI
T1 sequence (P43140 whole entry): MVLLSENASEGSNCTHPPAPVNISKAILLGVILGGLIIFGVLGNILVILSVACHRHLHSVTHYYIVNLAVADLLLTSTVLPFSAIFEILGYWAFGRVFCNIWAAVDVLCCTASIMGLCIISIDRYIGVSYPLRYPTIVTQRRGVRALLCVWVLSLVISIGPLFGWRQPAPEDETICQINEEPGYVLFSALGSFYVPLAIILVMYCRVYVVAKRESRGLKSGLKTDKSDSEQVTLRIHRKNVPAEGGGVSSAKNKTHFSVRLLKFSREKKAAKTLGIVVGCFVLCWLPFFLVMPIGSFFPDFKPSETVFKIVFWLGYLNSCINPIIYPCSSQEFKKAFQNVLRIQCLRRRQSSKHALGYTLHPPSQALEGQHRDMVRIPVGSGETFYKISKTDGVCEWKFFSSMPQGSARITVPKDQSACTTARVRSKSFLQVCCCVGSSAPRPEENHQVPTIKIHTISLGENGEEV

Rattus norvegicus [3] = assay: Blood pressure lowering activity in spontaneously hypertensive rats (SHR) after 1 hour of administration (iv) of dose of 0.5 mg/kg […]; format: functional
[4] = molecular target: T2, Adrenergic receptor alpha-2 (Rattus norvegicus, UniProt P22086+P19328+P22909); assay: Binding affinity against alpha-2 adrenergic receptor by measuring displacement of [3H]clonidine from rat brain cortex membranes (in vitro).; format: cell membranes, Membrane
T2 sequence (P22086 whole entry): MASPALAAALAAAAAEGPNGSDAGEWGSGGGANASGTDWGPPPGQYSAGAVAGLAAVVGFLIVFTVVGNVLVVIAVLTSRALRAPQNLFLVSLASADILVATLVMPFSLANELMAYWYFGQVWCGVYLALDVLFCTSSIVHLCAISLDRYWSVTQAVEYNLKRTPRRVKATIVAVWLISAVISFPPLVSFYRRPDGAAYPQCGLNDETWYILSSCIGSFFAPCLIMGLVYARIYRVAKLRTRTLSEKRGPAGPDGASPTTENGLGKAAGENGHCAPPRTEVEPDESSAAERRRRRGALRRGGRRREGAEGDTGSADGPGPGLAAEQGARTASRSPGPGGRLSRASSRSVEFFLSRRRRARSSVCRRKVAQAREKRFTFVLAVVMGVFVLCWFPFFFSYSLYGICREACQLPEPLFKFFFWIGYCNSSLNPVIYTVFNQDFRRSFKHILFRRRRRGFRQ
T2 sequence (P19328 whole entry): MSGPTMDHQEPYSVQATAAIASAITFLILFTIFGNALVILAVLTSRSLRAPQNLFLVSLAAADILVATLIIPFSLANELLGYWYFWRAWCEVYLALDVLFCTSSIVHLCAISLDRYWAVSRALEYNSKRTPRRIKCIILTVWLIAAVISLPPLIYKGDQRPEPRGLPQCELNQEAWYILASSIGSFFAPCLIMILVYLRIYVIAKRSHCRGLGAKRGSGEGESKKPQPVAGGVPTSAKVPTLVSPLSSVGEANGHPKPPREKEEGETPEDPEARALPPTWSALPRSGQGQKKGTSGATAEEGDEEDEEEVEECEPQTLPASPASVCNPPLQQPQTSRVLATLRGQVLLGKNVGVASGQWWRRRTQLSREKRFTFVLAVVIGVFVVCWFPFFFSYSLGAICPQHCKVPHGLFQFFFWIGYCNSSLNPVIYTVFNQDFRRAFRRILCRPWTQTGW
T2 sequence (P22909 whole entry): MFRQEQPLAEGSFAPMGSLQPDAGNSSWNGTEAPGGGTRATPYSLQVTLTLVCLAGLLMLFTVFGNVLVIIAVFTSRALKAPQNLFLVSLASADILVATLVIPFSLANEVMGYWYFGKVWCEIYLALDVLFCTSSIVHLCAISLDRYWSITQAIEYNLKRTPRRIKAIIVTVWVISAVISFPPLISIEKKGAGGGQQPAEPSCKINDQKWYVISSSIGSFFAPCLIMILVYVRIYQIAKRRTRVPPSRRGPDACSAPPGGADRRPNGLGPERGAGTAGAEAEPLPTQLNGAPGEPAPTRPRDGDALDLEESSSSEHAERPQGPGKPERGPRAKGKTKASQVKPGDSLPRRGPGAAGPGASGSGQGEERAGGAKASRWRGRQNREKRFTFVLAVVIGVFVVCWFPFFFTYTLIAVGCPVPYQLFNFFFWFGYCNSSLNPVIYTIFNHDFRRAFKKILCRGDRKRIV

[5] = molecular target: T1, Adrenergic receptor alpha-1; assay: Binding affinity against alpha-1 adrenergic receptor by measuring displacement of [3H]prazosin from rat brain cortex membranes (in vitro).; format: cell membranes, Membrane
Rattus norvegicus [6] = assay: Blood pressure lowering activity in spontaneously hypertensive rats (SHR) after 1 hour of administration (iv) of dose of 0.5 mg/kg; Did not last more than 1/2 hr […]; format: functional, organism-based; parameters: dose 0.5 mg/kg
Rattus norvegicus [7] = assay: Blood pressure lowering activity in spontaneously hypertensive rats (SHR) after 6 hours of administration (iv) of dose of 0.5 mg/kg; Did not last more than 1/2 hr […]; format: functional, organism-based; parameters: dose 0.5 mg/kg
Rattus norvegicus [8] = assay: Blood pressure lowering activity in spontaneously hypertensive rats (SHR) after 6 hours of administration (iv) of dose of 1.0 mg/kg; format: functional
Rattus norvegicus [9] = assay: Blood pressure lowering activity in spontaneously hypertensive rats (SHR) after 1 hour of administration (iv) of dose of 1.0 mg/kg; format: functional
Rattus norvegicus [10] = assay: Blood pressure lowering activity in spontaneously hypertensive rats (SHR) after 1 hour of administration (iv) of dose of 0.5 mg/kg; format: functional
Rattus norvegicus [11] = assay: Blood pressure lowering activity in spontaneously hypertensive rats (SHR) after 6 hours of administration (iv) of dose of 0.5 mg/kg; format: functional
Rattus norvegicus [12] = assay: Blood pressure lowering activity in spontaneously hypertensive rats (SHR) after 6 hours of administration (iv) of dose of 0.25 mg/kg; format: functional
Procedure, shortened: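 Anesthetized spontaneously hypertensive rats of either sex, 250–300 g (pentobarbital sodium 40–50 mg/kg ip). Compound given iv via cannulated femoral vein. Arterial pressure recorded via right femoral artery cannula with pressure transducer, body temperature held at 37.5 °C. Value is maximum change in mean blood pressure (mmHg) at the time point. Groups of four to six animals.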

[13] = molecular target: T1, Adrenergic receptor alpha-1; assay: Alpha-1-antagonistic activity against phenylephrine in rat aorta; format: functional, tissue-based
Rattus norvegicus [14] = assay: Inhibitory concentration against phenylephrine in conscious spontaneously […] rats (SHR); format: functional, organism-based
Rattus norvegicus [15] = assay: Inhibitory concentration against 5-HT in conscious spontaneously […] rats (SHR); format: functional, organism-based
Rattus norvegicus [16] = assay: Blood pressure lowering activity in spontaneously hypertensive rats (SHR) after 1 hour of administration (iv) of dose of 4.0 mg/kg; Did not last more than 1/2 hr […]; format: functional, organism-based; parameters: dose 4 mg/kg
Rattus norvegicus [17] = assay: Blood pressure lowering activity in spontaneously hypertensive rats (SHR) after 6 hour of administration (iv) of dose of 4.0 mg/kg; Did not last more than 1/2 hr […]; format: functional, organism-based; parameters: dose 4 mg/kg
Rattus norvegicus [18] = assay: Blood pressure lowering in spontaneously hypertensive rats (SHR) after 1 hour of administration (iv) of dose of 4.0 mg/kg […]; format: functional
Rattus norvegicus [19] = assay: Blood pressure lowering activity in spontaneously hypertensive rats (SHR) after 1 hour of administration (iv) of dose of 1.0 mg/kg […]; format: functional
Rattus norvegicus [20] = assay: Blood pressure lowering activity in spontaneously hypertensive rats (SHR) after 6 hours of administration (iv) of dose of 1.0 mg/kg […]; format: functional
Rattus norvegicus [21] = assay: Blood pressure lowering activity in spontaneously hypertensive rats (SHR) after 6 hours of administration (iv) of dose of 2.0 mg/kg […]; format: functional
Rattus norvegicus [22] = assay: Blood pressure lowering activity in spontaneously hypertensive rats (SHR) after 1 hour of administration (iv) of dose of 2.0 mg/kg […]; format: functional

SMILES: COc1ccccc1N1CCN(CCn2c(=O)[nH]c3ccccc3c2=O)CC1
MBP (Rattus norvegicus [1]): -31.7 mmHg
pA2 [2]: 9.63
MBP (Rattus norvegicus [3]): -33.9 mmHg
Ki [4]: 1599 nM
Ki [5]: 0.25 nM

SMILES: COc1ccccc1N1CCN(CC2CN=C3c4ccccc4NC(=O)N32)CC1 (stereo not drawn)
MBP (Rattus norvegicus [6]): inactive
MBP (Rattus norvegicus [7]): inactive
Ki [4]: 593 nM
Ki [5]: 0.21 nM

SMILES: CN1C(=O)N2CC(CN3CCN(c4ccccc4)CC3)N=C2c2ccccc21 (stereo not drawn)
MBP (Rattus norvegicus [6]): inactive
MBP (Rattus norvegicus [7]): inactive
Ki [4]: 3334 nM
Ki [5]: 10.5 nM

SMILES: O=C(c1ccc(F)cc1)C1CCN(CCn2c(=O)[nH]c3ccccc3c2=O)CC1 [KETANSERIN]
IC50 (Rattus norvegicus [14]): 5.73 nM
IC50 (Rattus norvegicus [15]): 27.8 nM

SMILES: CN1C(=O)N2C(=NCC2CN2CCN(c3ccccc3)CC2)c2ccccc21 (stereo not drawn)
MBP (Rattus norvegicus [19]): -23.3 mmHg
MBP (Rattus norvegicus [20]): -20 mmHg
Ki [5]: 15 nM

SMILES: COc1ccc(N2CCN(CC3CN4C(=O)Nc5ccccc5C4=N3)CC2)cc1 (stereo not drawn)
MBP (Rattus norvegicus [16]): inactive
MBP (Rattus norvegicus [17]): inactive
Ki [5]: > 100 nM

SMILES: CN1C(=O)N2C(=NCC2CN2CCN(c3ccccc3Cl)CC2)c2ccccc21 (stereo not drawn)
MBP (Rattus norvegicus [1]): -5.9 mmHg
MBP (Rattus norvegicus [21]): -14 mmHg
MBP (Rattus norvegicus [3]): -8.3 mmHg
Ki [4]: 810 nM
Ki [5]: 0.068 nM
MBP (Rattus norvegicus [22]): -24 mmHg

Second part, led by results:

Ki [4]: 3860 nM
pA2 [13]: 9.82
IC50 (Rattus norvegicus [14]): 0.44 nM
IC50 (Rattus norvegicus [15]): 0.36 nM
Ki [5]: 2.01 nM
SMILES: O=C1Nc2ccccc2C2=NC(CN3CCN(c4ccccc4)CC3)CN12 (stereo not drawn)
MBP (Rattus norvegicus [8]): -44.5 mmHg
MBP (Rattus norvegicus [9]): -57.5 mmHg
MBP (Rattus norvegicus [10]): -49.3 mmHg
MBP (Rattus norvegicus [11]): -32.5 mmHg
MBP (Rattus norvegicus [12]): -8.75 mmHg

Ki [4]: 3450 nM
Ki [5]: 1.3 nM
SMILES: COc1ccccc1N1CCN(CC2CN3C(=O)Nc4ccccc4C3=N2)CC1 (stereo not drawn)
MBP (Rattus norvegicus [10]): -20 mmHg
MBP (Rattus norvegicus [11]): -18.8 mmHg

Ki [4]: 3166 nM
Ki [5]: 1.1 nM
SMILES: O=C1Nc2ccccc2C2=NC(CN3CCN(c4ccccc4Cl)CC3)CN12 (stereo not drawn)
MBP (Rattus norvegicus [8]): -12.6 mmHg
MBP (Rattus norvegicus [9]): -40.7 mmHg
MBP (Rattus norvegicus [10]): -25.5 mmHg
MBP (Rattus norvegicus [11]): -5.7 mmHg

Ki [5]: > 100 nM
SMILES: O=C1Nc2ccccc2C2=NC(CN3CCN(Cc4ccc5c(c4)OCO5)CC3)CN12 (stereo not drawn)
MBP (Rattus norvegicus [16]): inactive
MBP (Rattus norvegicus [17]): inactive

Ki [4]: > 10000 nM
Ki [5]: 850 nM
SMILES: O=C1Nc2ccccc2C2=NC(CN3CCN(Cc4ccccc4)CC3)CN12 (stereo not drawn)
MBP (Rattus norvegicus [18]): -43.7 mmHg
